This is a sample that favours compounds with a hit; in the whole collection about 1.7% have one here.
TPT1 inh: blocks Candida albicans tRNA 2'-phosphotransferase. recombinant caTPT1, FP RNA substrate dephosphorylation. inhibition, % at 5 µM. actives 0.81% (n = 300,000). AID 1962;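 active = inhibition above the mean of all tested compounds plus 3 SD, set per screening campaign, cut at about 24% in these data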
CSN deneddyl inh: blocks human CSN-mediated cullin deneddylation. Purified CSN, SCF-Nedd8-OG deneddylation, fluorescence polarization. actives 0.38% (n = 360,000). AID 651999. Q92905. inhibition, % at 12.5 µM;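 active = pattern-corrected inhibition above about 35%, with an unprinted fluorescence ratio check between 0.5 and 1.5, limit read from the data, passing the limit was not always enough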
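Assay system: HEK293T-derived human Csn5 enzyme; quantity: 0.24 nM enzyme; medium: Tris/NaCl/DTT buffer, pH 7.5; also added: substrate SCFSkp2-Nedd8OG, 10 nM; doses: 12.5 µM compound; schedule: 90 min reaction at room temperature; signal: FP; read-out: % inhibition of substrate cleavage by Csn5; benchmarks: substrate-only high control, full reaction low control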
IDE cell activ: activators of human insulin-degrading enzyme in cells; activation, % at 5.96 µM; actives 0.073% (n = 340,000); HEK cells, FAbeta-B cleavage, fluorescence polarization; 0% vehicle, 100% cell-free pure enzyme wells; P14735; AID 493087;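 active = activation above the mean of all tested compounds plus 3 SD, set per screening campaign, cut at about 17% in these data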
HNF4A DNA FP: change in binding of human HNF4 alpha to DNA; AID 1224865; actives 0.3% (n = 360,000); activity change, % at 10 µM; HNF4a-FITC DNA binding, fluorescence polarization, 1 h; P41235; in the data active = activity change above about 30%, passing the limit was not always enough
Rpn11 inh: Rpn11 (human) deubiquitinase inhibition; calls only at 20 µM; human 26S proteasome, Ub4-pepOG fluorescence polarization; 20S core pre-blocked with epoxomicin; actives 0.59% (n = 360,000);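 active = inhibition at 20 µM, scaled to each plate's controls, above about 33%, limit read from the data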
IDE inh: inhibitors of human insulin-degrading enzyme in cells; inhibition, % at 5.59 µM; HEK cells, FAbetaB cleavage, fluorescence polarization; actives 0.41% (n = 320,000); P14735;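 active = percent inhibition above the average of all tested compounds plus 3 SD, set per screening campaign, cut at about 16% in these data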;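 also: IDE supplied by intact live HEK cells; FP after avidin binding of uncleaved biotin substrate so inhibition keeps polarization high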
Rpn11 inh conf: confirmation of human proteasome Rpn11 inhibitors. shares compounds with Rpn11 inh. purified human 26S proteasome, Ub4-pepOG fluorescence polarization; proteasome pretreated with epoxomicin. inhibition, % at 20 µM. actives 29% (n = 1,900)
MMP-2 inh: MMP-2 (human) inhibition counter-screen; shares compounds with Rpn11 inh; recombinant MMP-2, FRET peptide cleavage fluorescence; inhibition, % at 20 µM; actives 4% (n = 1,900);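 also: human MMP-2 activated beforehand with APMA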
Thrombin FP: thrombin (bovine) inhibition counter-screen; bovine thrombin cleavage of Ub4-pepOG, fluorescence polarization; inhibition, % at 20 µM; shares compounds with Rpn11 inh; actives 13% (n = 1,900); AID 602333;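 active = mean inhibition at least 40% at 20 µM, or signal 3 deviations below plate average, so some actives read negative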
Target sequence (P00735 whole entry, looked up): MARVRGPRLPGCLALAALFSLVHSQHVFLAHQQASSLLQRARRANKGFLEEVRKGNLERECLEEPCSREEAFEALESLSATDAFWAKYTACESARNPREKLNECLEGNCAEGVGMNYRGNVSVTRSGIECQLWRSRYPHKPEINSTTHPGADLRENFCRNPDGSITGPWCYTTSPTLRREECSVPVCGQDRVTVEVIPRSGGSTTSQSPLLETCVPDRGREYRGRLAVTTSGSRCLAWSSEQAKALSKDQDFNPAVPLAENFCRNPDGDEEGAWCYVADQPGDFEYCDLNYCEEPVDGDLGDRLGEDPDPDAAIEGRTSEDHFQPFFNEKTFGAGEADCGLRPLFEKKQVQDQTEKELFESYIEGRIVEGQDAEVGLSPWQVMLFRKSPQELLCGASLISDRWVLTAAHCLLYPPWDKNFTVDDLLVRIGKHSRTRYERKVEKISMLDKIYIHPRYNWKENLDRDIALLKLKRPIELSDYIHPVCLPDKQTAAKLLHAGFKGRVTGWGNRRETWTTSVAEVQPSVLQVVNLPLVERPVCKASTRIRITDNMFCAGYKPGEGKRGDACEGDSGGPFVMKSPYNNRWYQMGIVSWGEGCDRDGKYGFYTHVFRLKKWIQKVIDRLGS
Hits are given with their value; – = inactive; · = not tested or not shown; + = active, no number. Rule as the data show it, unless noted: active = inhibition above about 40%; inactive = the rest.

SMILES | TPT1 inh | CSN deneddyl inh | IDE cell activ | HNF4A DNA FP | Rpn11 inh | IDE inh | Rpn11 inh conf | MMP-2 inh | Thrombin FP
O=C(Sc1cccc2cccnc12)c1ccccc1Br | – | – | – | – | + | – | 65.0 | – | –
S=c1[nH]nc(-c2cc(-c3ccccc3)n[nH]2)n1/N=C/c1cccc(Cl)c1 | – | – | – | – | + | – | 157 | – | 81
O=C(O)CN(c1ccccc1[N+](=O)[O-])S(=O)(=O)c1ccccc1 | – | – | – | – | – | – | · | · | ·
CCN(CC)c1nc2cc(C)ccc2cc1/C=C(\C#N)C(N)=O | – | – | – | – | + | – | – | – | –
CN(C)S(=O)(=O)c1ccc(NC(=O)CN2CCC(Cc3ccccc3)CC2)cc1 | – | – | – | – | – | – | · | · | ·
COc1cccc(/C=C2\Oc3cc(OCC(=O)N4CCC[C@H]4C(=O)O)ccc3C2=O)c1 | – | – | – | – | – | – | · | · | ·
Cn1c(CN2CCOCC2)nnc1SCC(N)=O | – | – | – | – | – | – | · | · | ·
O=C(Nc1cccc(-c2nc3cccnc3s2)c1)c1cccnc1Cl | – | – | – | – | – | – | · | · | ·
CCC(C)Nc1nc2c(C)cccn2c(=O)c1C=Nc1ccc(OC)cc1 (configuration not stated) | – | – | – | – | – | – | · | · | ·
COC(=O)c1sc(NC(=O)/C=C/c2ccccc2Cl)nc1C | – | – | – | 47 | + | – | – | – | –
CCOC(=O)[C@H]1[C@H]2COc3ccc(Br)cc3[C@@H]2N2C(=O)c3ccc(C)cc3NC(=O)[C@@]12C | – | – | – | – | – | – | · | · | ·
CCCCOC(=O)Nc1nnc(CCOCC)s1 | – | – | – | – | + | – | – | – | –
COC(=O)C(=Cc1ccc(-c2ccsc2C(=O)OC)o1)C(=O)OC | – | – | – | – | – | – | · | · | ·
CCOC(=O)c1c(NC(=O)CN2CCCc3ccccc32)sc(C)c1CC | – | – | – | – | + | – | – | – | –
CCOc1ccc2oc(C(=O)NC(C)(C)CC)c(C)c2c1 | – | – | – | – | – | – | · | · | ·
CC/C(=N/Nc1ccccc1)c1cnnc(-c2ccccc2)n1 | – | – | – | – | – | – | · | · | ·
O=C(O)C(=Cc1cc2c(cc1[N+](=O)[O-])OCO2)c1cc2c(cc1Br)OCO2 | · | – | – | – | – | · | · | · | ·
Cc1cnc(C(=O)OCC(=O)Nc2sc3c(c2C#N)CCC3)cn1 | – | – | – | – | – | – | · | · | ·
CCC(CC)c1nc2cc(OC)c(OC)cc2c(=O)o1 | – | – | – | – | + | – | – | – | –
S=C(Nc1cc(Cl)ccc1Oc1ccccc1)N1CCN(c2ccccn2)CC1 | · | – | – | – | + | · | – | 47 | –
Cc1nc(C)c(C(=O)N/N=C/c2cc(Br)ccc2O)s1 | – | – | – | – | + | – | – | – | –
Cn1c2ccccc2c2cc(/C=N/NC(=O)c3ccccc3F)ccc21 | – | – | – | – | – | – | · | · | ·
CC1CCN(Cc2c(O)ccc3c2O/C(=C\c2ccco2)C3=O)CC1 | – | – | – | – | – | – | · | · | ·
COc1cccc(NC(=O)CN(C)C(=O)c2cc(CN3C(=O)c4ccccc4C3=O)ccc2OC)c1 | · | – | – | – | – | · | · | · | ·
COc1ccccc1NC(=O)CCC(=O)c1ccc(-c2ccccc2)cc1 | – | – | – | – | + | – | – | – | –
CCOc1ccc2nc(SCC(=O)c3ccc(Cl)s3)sc2c1 | – | – | – | – | + | – | – | – | –
COC(=O)C(NC(=O)CNS(=O)(=O)c1ccc(Br)cc1)c1ccccc1 (configuration not stated) | – | – | – | – | – | – | · | · | ·
CC(=O)Nc1ccc(/C(C)=N/NC(=O)c2ccc(COc3ccccc3Cl)o2)cc1 | – | – | – | – | + | – | 46 | – | –
CCC1S/C(=C(\C#N)C(N)=O)N(c2ccc(F)cc2)C1=O (configuration not stated) | – | – | – | – | – | – | · | · | ·

Bioassay records (PubChem)
